Measured values as given in article PMC4201344 (ACS Chemical Biology, 2014).
Numbering of substitutions follows the chain as printed. Entries after “also recorded” stand apart in the source; their conditions may differ.

Experiments:
Type in all cases: cell-based, C. elegans
Conditions in all cases: glutamate
[1] = molecular target: T1, GluClβ A2′S (Caenorhabditis elegans, UniProt Q17328, A279S); test: two-electrode voltage clamp, Xenopus laevis oocytes
T1 sequence (Q17328 23-434 A279S): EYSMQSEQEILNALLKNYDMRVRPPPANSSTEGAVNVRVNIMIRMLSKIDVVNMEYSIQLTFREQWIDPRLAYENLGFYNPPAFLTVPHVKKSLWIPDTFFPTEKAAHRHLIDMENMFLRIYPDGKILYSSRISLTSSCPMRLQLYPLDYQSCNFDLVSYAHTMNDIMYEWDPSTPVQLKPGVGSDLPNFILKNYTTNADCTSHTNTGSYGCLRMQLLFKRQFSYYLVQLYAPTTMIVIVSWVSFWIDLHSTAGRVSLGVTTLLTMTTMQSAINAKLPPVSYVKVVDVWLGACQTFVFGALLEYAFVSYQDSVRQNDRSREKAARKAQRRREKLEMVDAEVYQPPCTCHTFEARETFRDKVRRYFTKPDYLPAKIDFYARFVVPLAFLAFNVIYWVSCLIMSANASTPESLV

[2] = molecular target: GluClβ T6′A (Caenorhabditis elegans, UniProt Q17328, T283A); test: two-electrode voltage clamp, Xenopus laevis oocytes
GluClβ T6′A, sequence (Q17328 23-434 T283A): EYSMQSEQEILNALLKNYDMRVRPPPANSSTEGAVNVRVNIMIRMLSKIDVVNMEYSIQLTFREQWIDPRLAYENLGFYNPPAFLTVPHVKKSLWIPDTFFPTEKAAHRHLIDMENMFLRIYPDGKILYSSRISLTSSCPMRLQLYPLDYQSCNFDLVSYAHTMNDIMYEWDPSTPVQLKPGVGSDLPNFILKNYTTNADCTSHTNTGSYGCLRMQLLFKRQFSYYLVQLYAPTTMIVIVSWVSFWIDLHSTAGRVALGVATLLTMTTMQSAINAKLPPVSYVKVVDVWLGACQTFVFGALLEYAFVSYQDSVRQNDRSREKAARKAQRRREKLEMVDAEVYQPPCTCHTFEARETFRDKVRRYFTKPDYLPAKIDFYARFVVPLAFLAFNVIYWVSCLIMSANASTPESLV
Outline: (§1)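 C. elegans GluClβ (mammalian codon-optimised) in pGEMhe, mutated by QuikChange; T7 mRNA. […] Voltage clamp at −60 mV in Ca-free ND96, pH 7.5. […] Peak currents taken from baseline, normalised, averaged per concentration, and fit to Hill equation (EC50, nH).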

[3] = molecular target: GluClβ L9′F (Caenorhabditis elegans, UniProt Q17328, L286F); test: as above
GluClβ L9′F, sequence (Q17328 23-434 L286F): as the sequence (Q17328 23-434 T283A) above, with A261T, L264F counted along it
Outline: as §1

[4] = molecular target: GluClβ L9′V (Caenorhabditis elegans, UniProt Q17328, L286V); test: as above
GluClβ L9′V, sequence (Q17328 23-434 L286V): as the sequence (Q17328 23-434 T283A) above, with A261T, L264V counted along it
Outline: as §1

[5] = molecular target: T2, GluClβ A20′T (Caenorhabditis elegans, UniProt Q17328, A297T); test: two-electrode voltage clamp, Xenopus laevis oocytes
T2 sequence (Q17328 23-434 A297T): T1 sequence (Q17328 23-434 A279S) with S257A, A275T

[6] = molecular target: T3, GluClβ with α signal peptide, T6′S, Y156F (Caenorhabditis elegans, UniProt Q17328, T283S/Y182F); test: two-electrode voltage clamp, Xenopus laevis oocytes
T3 sequence (Q17328 23-434 Y182F/T283S): T1 sequence (Q17328 23-434 A279S) with Y160F, S257A, T261S
Outline: as §1

[7] = test system: GluClβ with α signal peptide, T6′S, F96TAG F2–Phe; test: two-electrode voltage clamp, Xenopus laevis oocytes, nonsense suppression
[8] = test system: GluClβ with α signal peptide, T6′S, F96TAG F3–Phe; test: as above
[9] = test system: GluClβ with α signal peptide, T6′S, Y156TAG OMe–Phe; test: two-electrode voltage clamp, Xenopus laevis oocytes, nonsense suppression
Outline: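 Site-specific TAG codon, read by 74mer THG73 tRNA ligated to dCA-acylated amino acid; NVOC removed by 5 min xenon-lamp irradiation just before injection. Oocytes coinjected with 37.5 ng mRNA plus ~1 μg/μL tRNA at 48 and 24 h pre-recording; unacylated 76mer tRNA served as read-through control.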

[10] = test system: GluClβ T6′S, Y206TAG F2–Phe (3,5-F2–Phe); test: two-electrode voltage clamp, Xenopus laevis oocytes, nonsense suppression
[11] = test system: GluClβ T6′S, Y206TAG Br–Phe; test: as above
[12] = molecular target: GluClβ T6′S, T203A (Caenorhabditis elegans, UniProt Q17328, T229A/T283S); test: two-electrode voltage clamp, Xenopus laevis oocytes
GluClβ T6′S, T203A, sequence (Q17328 23-434 T229A/T283S): as the sequence (Q17328 23-434 T283A) above, with T207A, A261S counted along it

[13] = molecular target: GluClβ T6′S, N202A (Caenorhabditis elegans, UniProt Q17328, N228A/T283S); test: as above
GluClβ T6′S, N202A, sequence (Q17328 23-434 N228A/T283S): as the sequence (Q17328 23-434 T283A) above, with N206A, A261S counted along it

[14] = molecular target: GluClβ T6′S, Y156A (Caenorhabditis elegans, UniProt Q17328, T283S/Y182A); test: two-electrode voltage clamp, Xenopus laevis oocytes
GluClβ T6′S, Y156A, sequence (Q17328 23-434 Y182A/T283S): as the sequence (Q17328 23-434 T283A) above, with Y160A, A261S counted along it
Outline: as §1

[15] = molecular target: GluClβ T6′S, S126A (Caenorhabditis elegans, UniProt Q17328, S152A/T283S); test: two-electrode voltage clamp, Xenopus laevis oocytes
GluClβ T6′S, S126A, sequence (Q17328 23-434 S152A/T283S): as the sequence (Q17328 23-434 T283A) above, with S130A, A261S counted along it

## N[C@@H](CCC(=O)O)C(=O)O [glutamate]
[1]
  EC50: 630 ± 10 µM
  Hill: 2.0 ± 0.1
  Imax: 0.6–6 μA
[2]
  EC50: not functional; also recorded: very low response
[3]
  EC50: constitutively active
[4]
  EC50: no response
[5]
  EC50: 110 ± 20 µM
  Hill: 1.7 ± 0.1
  Imax: 0.5–48 μA
[6]
  EC50: 15000 ± 1000 µM
  Hill: 2.3 ± 0.2
  Imax: 1–5 μA
[7]
  EC50: 4.7 ± 0.1 µM
  Hill: 4.1 ± 0.5
  Imax: 0.04–1 μA
[8]
  EC50: 39 ± 1 µM
  Hill: 2.4 ± 0.2
  Imax: 0.06–0.6 μA
[9]
  EC50: nonfunctional; also recorded: no response
[10]
  Imax: 0.1–0.6 μA
[10]; no plateau at highest concentration 100 mM
  EC50: > 100000 µM
[11]
  EC50: 980 ± 30 µM
  Hill: 2.5 ± 0.1
  Imax: 0.08–6 μA
[12]
  EC50: 640 ± 10 µM
  Hill: 2.3 ± 0.1
[13]
  Hill: 3.3 ± 0.2
[14]
  EC50: no response
[15]
  EC50: 4700 ± 100 µM
  Hill: 2.5 ± 0.1
